Rpn11 inh: Rpn11 (human) deubiquitinase inhibition. human 26S proteasome, Ub4-pepOG fluorescence polarization; 20S core pre-blocked with epoxomicin. inhibition, % at 20 µM. O00487. 360,000 compounds, 0.59% hits. AID 588493;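 active = inhibition at 20 µM, scaled to each plate's controls, above about 33%, limit read from the data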
CSN inh: inhibitors of human CSN-mediated cullin deneddylation. Q92905. Purified CSN, SCF-Nedd8-OG deneddylation, fluorescence polarization. inhibition, % at 12.5 µM. 360,000 compounds, 0.38% hits. AID 651999;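 active = pattern-corrected inhibition above about 35%, with an unprinted fluorescence ratio check between 0.5 and 1.5, limit read from the data, passing the limit was not always enough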
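Detection – fluorescence polarization · System – HEK293T-derived human Csn5 enzyme · Controls – substrate-only high control, full reaction low control · Timing – 90 min, room temperature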
TPT1 inhibitor: inhibitors of Candida albicans tRNA 2'-phosphotransferase TPT1; AID 1962; inhibition, % at 5 µM; recombinant caTPT1, FP RNA substrate dephosphorylation; 300,000 compounds, 0.81% hits;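 active = inhibition above the mean of all tested compounds plus 3 SD, set per screening campaign, cut at about 24% in these data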
IDE act: activators of human insulin-degrading enzyme in cells | P14735 | HEK cells, FAbeta-B cleavage, fluorescence polarization; 0% vehicle, 100% cell-free pure enzyme wells | activation, % at 5.96 µM | 340,000 compounds, 0.073% hits | AID 493087;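 active = activation above the mean of all tested compounds plus 3 SD, set per screening campaign, cut at about 17% in these data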
HNF4A DNA FP: change in binding of human HNF4 alpha to DNA; HNF4a-FITC DNA binding, fluorescence polarization, 1 h; P41235; activity change, % at 10 µM; 360,000 compounds, 0.3% hits; in the data active = activity change above about 30%, passing the limit was not always enough
IDE inh: inhibits human insulin-degrading enzyme in HEK cells; P14735; FAbetaB cleavage, fluorescence polarization; inhibition, % at 5.59 µM; 320,000 compounds, 0.41% hits; AID 434962;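 active = percent inhibition above the average of all tested compounds plus 3 SD, set per screening campaign, cut at about 16% in these data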;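 note: IDE supplied by intact live HEK cells; FP after avidin binding of uncleaved biotin substrate so inhibition keeps polarization high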
caTPT1 confirm: confirmation of Candida albicans TPT1 inhibitors. shares compounds with TPT1 inhibitor. recombinant caTPT1, fluorescence polarization, RNase T1 coupled. inhibition, % at 5 µM. 2,400 compounds, 74% hits. AID 2149;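 active = inhibition above the primary screen limit, the mean inhibition of all tested compounds plus 3 SD, cut at about 25% in these data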
RNase T1 inh: blocks Aspergillus oryzae RNase T1, a TPT1 counter-screen. shares compounds with TPT1 inhibitor. RNase T1 cleavage, fluorescence polarization, 1536-well. inhibition, % at 5 µM. 2,400 compounds, 83% hits;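 active = inhibition above the solvent-only control well mean plus 3 SD, limit set per screening run, cut at about 23% in these data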;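 note: inhibitors block cleavage so intact labeled substrate keeps polarization high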
IDE cell inh cf: confirmation of human insulin-degrading enzyme inhibitors in cells; shares compounds with IDE inh; HEK cells, FAbetaB cleavage, fluorescence polarization; inhibition, % at 5.59 µM; 1,200 compounds, 51% hits; AID 435028;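 active = mean inhibition across triplicate wells above the cutoff set by the earlier primary insulin-degrading enzyme screen, cut at about 16% in these data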
HEK293 tox: kills HEK cells in IDE inhibitor counter-screen | shares compounds with IDE inh | HEK293 cytotoxicity, ATP luminescence | inhibition, % at 5.59 µM | 1,200 compounds, 28% hits | AID 449730; in the data active = inhibition above about 22%
Rpn11 confirm: confirmation of human proteasome Rpn11 inhibitors; shares compounds with Rpn11 inh; purified human 26S proteasome, Ub4-pepOG fluorescence polarization; proteasome pretreated with epoxomicin; inhibition, % at 20 µM; 1,900 compounds, 29% hits
MMP-2 counter-1: counter-screen for RPN11 inhibitors: inhibition of human MMP-2; shares compounds with Rpn11 inh; inhibition, % at 20 µM; 1,900 compounds, 4% hits; AID 602330; recombinant MMP-2, FRET peptide cleavage fluorescence;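 note: human MMP-2 activated beforehand with APMA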
Thrombin inh: counter-screen for RPN11 inhibitors: inhibition of bovine thrombin; 1,900 compounds, 13% hits; inhibition, % at 20 µM; bovine thrombin cleavage of Ub4-pepOG, fluorescence polarization; shares compounds with Rpn11 inh; AID 602333;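 active = mean inhibition at least 40% at 20 µM, or signal 3 deviations below plate average, so some actives read negative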
CSN deneddyl val: validation of inhibitors of human CSN-mediated cullin deneddylation | shares compounds with CSN inh | Csn5 deneddylation of SCF-Nedd8OG, fluorescence polarization, 90 min | inhibition, % at 16.6 µM | 540 compounds, 62% hits; in the data active = inhibition above about 50%
MMP-2 counter-2: blocks human MMP-2 in a CSN deneddylation counter-screen; inhibition, % at 16.6 µM; recombinant MMP-2, FRET substrate fluorescence, 60 min; 540 compounds, 33% hits; shares compounds with CSN inh;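 active = corrected plate-normalized z-score of 5 or more, or -5 or less, or inhibition of 15% or more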
Thrombin cntr: counter-screen for CSN deneddylation inhibitors: bovine thrombin inhibition. shares compounds with CSN inh. 540 compounds, 49% hits. inhibition, % at 16.6 µM. AID 720656. bovine thrombin cleavage of Ub4-pepOG, fluorescence polarization;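 active = inhibition at or above a set limit, with a fluorescence interference ratio between 0.5 and a set maximum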
HNF4a DNA conf: change in binding of human HNF4 alpha to DNA, retest. shares compounds with HNF4A DNA FP. 210 compounds, 99% hits. activity change, % at 12.5 µM. HNF4A-FITC DNA binding, fluorescence polarization, 1 h; call rule not given here
Numbers stand for hits. Compounds with a hit are over-represented: about 1.7% of the library has one in this group of screens. Cut-off read from the data, not from the text of the source, unless noted: active = inhibition above about 40%; inactive = the rest.

Results for O=[N+]([O-])c1ccc(NN=Cc2cccc([N+](=O)[O-])c2)cc1 ?
Rpn11 inh: inactive; CSN inh: inactive; IDE act: inactive; HNF4A DNA FP: inactive

What do the screens show for `CC(=O)COc1ccc2cc(-c3ccccc3)c(=O)oc2c1`?
Rpn11 inh: inactive; CSN inh: inactive; TPT1 inhibitor: inactive; IDE act: inactive; HNF4A DNA FP: inactive; IDE inh: inactive

What do the screens show for `O=C1CC(=O)N(Cc2ccco2)C(=O)N1`?
Rpn11 inh: 162; CSN inh: 66; TPT1 inhibitor: 92; IDE act: inactive; HNF4A DNA FP: inactive; IDE inh: 21; caTPT1 confirm: 47; RNase T1 inh: 59; IDE cell inh cf: inactive; HEK293 tox: inactive; Rpn11 confirm: 125; MMP-2 counter-1: inactive; Thrombin inh: 64; CSN deneddyl val: inactive; MMP-2 counter-2: 25; Thrombin cntr: 44

Results for COc1ccc(-c2nn(-c3ccccc3)cc2/C=C2/SC(=S)N(CCC(=O)O)C2=O)cc1 ?
Rpn11 inh: inactive; CSN inh: inactive; TPT1 inhibitor: inactive; IDE act: inactive; HNF4A DNA FP: inactive; IDE inh: inactive

What do the screens show for `C=CCSc1nnc(C)c(/C=C/Nc2ccc(Cl)cc2)n1`?
CSN inh: inactive; TPT1 inhibitor: 155; HNF4A DNA FP: 51; IDE inh: inactive; caTPT1 confirm: 133; RNase T1 inh: 129; HNF4a DNA conf: 38

What do the screens show for `O=C(O)C(c1ccccc1)N1C(=O)/C(=C\c2ccc(-c3ccccc3Cl)o2)SC1=S` (stereo not given)?
CSN inh: 92; TPT1 inhibitor: 124; IDE act: inactive; HNF4A DNA FP: inactive; IDE inh: inactive; caTPT1 confirm: 128; RNase T1 inh: 130; CSN deneddyl val: inactive; MMP-2 counter-2: inactive; Thrombin cntr: 94

How did Cc1ccc2oc(=O)c3cc(C(=O)NCCCN4CCN(C)CC4)sc3c2c1 do in these assays?
Rpn11 inh: inactive; CSN inh: inactive; TPT1 inhibitor: inactive; IDE act: inactive; HNF4A DNA FP: inactive; IDE inh: inactive

How did COc1ccc2ccccc2c1/C=N/NC(=S)NCCN1CCOCC1 do in these assays?
Rpn11 inh: inactive; CSN inh: inactive; TPT1 inhibitor: inactive; IDE act: inactive; HNF4A DNA FP: inactive; IDE inh: inactive

Results for N#CCC(=O)N/N=C/c1ccc(N2N=C(c3ccccc3)CC2c2ccccc2)cc1 (stereo not given) ?
CSN inh: 39; TPT1 inhibitor: 51; IDE act: inactive; HNF4A DNA FP: 50; IDE inh: inactive; caTPT1 confirm: 67; RNase T1 inh: 78; HNF4a DNA conf: 35

What do the screens show for `N#CCc1nc2ccc(S(=O)(=O)N3CCOCC3)cc2s1`?
CSN inh: 49; TPT1 inhibitor: 85; IDE act: inactive; HNF4A DNA FP: 52; IDE inh: 46; caTPT1 confirm: 62; RNase T1 inh: 76; IDE cell inh cf: inactive; HEK293 tox: inactive; HNF4a DNA conf: 54

What do the screens show for `CN1CCc2c(sc3c2C(=O)NC(c2ccccn2)N3)C1` (stereo not given)?
Rpn11 inh: inactive; CSN inh: inactive; TPT1 inhibitor: inactive; IDE act: inactive; HNF4A DNA FP: inactive; IDE inh: inactive

Results for Cc1cccc(-c2noc(CNC(=O)c3ccoc3C)n2)c1 ?
CSN inh: inactive; TPT1 inhibitor: 34; IDE act: inactive; HNF4A DNA FP: 50; IDE inh: inactive; caTPT1 confirm: 65; RNase T1 inh: 74; HNF4a DNA conf: 32

How did Cc1ccc(C2=N/C(=C\c3c(C)nn(-c4ccccc4)c3N3CCCC3)C(=O)O2)cc1 do in these assays?
Rpn11 inh: inactive; CSN inh: inactive; TPT1 inhibitor: inactive; IDE act: inactive; HNF4A DNA FP: inactive; IDE inh: inactive

What do the screens show for `C=CCn1c(SCc2nc3sc4c(c3c(=O)[nH]2)CCCC4)nc2ccccc2c1=O`?
CSN inh: inactive; TPT1 inhibitor: 27; IDE act: inactive; HNF4A DNA FP: 49; IDE inh: inactive; caTPT1 confirm: 48; RNase T1 inh: 62; HNF4a DNA conf: 65

How did CN(C)c1ccc(/C=C2\C(=N)N3N=C(CC(=O)N4CCCCC4)SC3=NC2=O)cc1 do in these assays?
CSN inh: 90; TPT1 inhibitor: 122; IDE act: inactive; HNF4A DNA FP: inactive; IDE inh: 21; caTPT1 confirm: 140; RNase T1 inh: 148; IDE cell inh cf: 49; HEK293 tox: inactive; CSN deneddyl val: 76; MMP-2 counter-2: -57; Thrombin cntr: 94

Results for COc1cc(S(=O)(=O)Nc2ccccc2)ccc1N=Cc1c(C)[nH]n(-c2ccc(C)cc2)c1=O ?
TPT1 inhibitor: inactive; IDE inh: inactive

From PubChem BioAssay
